In data set [1] the test system is HCT-116. As to the kind of experiment: Induction of apoptosis in human HCT116 cells pretreated with Z-VAD-FMK pan-caspase inhibitor for 1 hr assessed as early apoptotic cells at 1 uM after 48 hrs by Annexin V-FITC/propidium iodide staining-based FACS analysis (reference value: 1.34%). The class given is functional. More on the design: scale not given: the % may be the effect or the level left.

Data set [2] can be described thus: Clearance in Sprague-Dawley rat at 1.0 mg/kg, iv. The class given is ADME, organism-based. Conditions: in vivo. Summed up:
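Male SD rats dosed i.v. at 1.0 mg/kg or orally at 3.0 mg/kg. Vehicle is DMSO, Tween 80 and normal saline. Plasma concentration–time data give CL, Vss, T1/2, Cmax, Tmax, MRT, AUC and oral bioavailability F.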

The subject of a further data set is BT-474. As to the kind of experiment: Antiproliferative activity against human BT474 cells after 72 hrs by sulforhodamine B assay. As to conditions: BT-474, 72 h. The class given is functional, cell-based. Summed up:
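Cells grown in ATCC-specified medium with 10% heat-inactivated FBS, penicillin/streptomycin and 10 mM Hepes, at 37 °C under 5% CO2. Seeded, cultured overnight, then exposed to gradient concentrations for 72 h. Growth read by SRB staining; inhibition % = [1−(A450 treated/A450 control)]×100. IC50 obtained by the Logit method from independent experiments.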

Data set [3] deals with HCT-116. Kind of data set: Induction of apoptosis in human HCT116 cells pretreated with Z-VAD-FMK pan-caspase inhibitor for 1 hr assessed as early apoptotic cells at 0.5 uM after 48 hrs by Annexin V-FITC/propidium iodide staining-based FACS analysis (reference value: 1.34%). The class given is functional. More on the design: scale not given: the % may be the effect or the level left.

The test system of the next data set is Liver. As to the kind of experiment: Intrinsic clearance in rat liver microsomes assessed per mg protein up to 60 mins by LC-MS/MS analysis. Format: ADME, microsome. As to conditions: 1 h. Summed up: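 Liver microsomes (0.33 mg/mL protein) in 0.1 M Tris/HCl pH 7.4 with 5 mM MgCl2, 1 mM NADPH, compound at 0.1 μM final (0.01% DMSO, 0.005% BSA), 37 °C; samples at 0, 7, 17, 30, 60 min quenched in methanol, centrifuged, LC-MS/MS; T1/2 and Clint per g protein derived.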

A short description of data set [4]: Half life in rat liver microsomes at 0.1 uM up to 60 mins by LC-MS/MS analysis. Format: ADME, microsome. The procedure, abridged: (§1)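 Compound at 0.1 μM final (0.01% DMSO, 0.005% BSA) incubated at 37 °C with human, rat or mouse liver microsomes (0.33 mg/mL protein) in 0.1 M Tris/HCl pH 7.4, with 5 mM MgCl2 and 1 mM NADPH. Samples taken at 0, 7, 17, 30 and 60 min, quenched by methanol precipitation, centrifuged, and parent measured by LC-MS/MS. T1/2 and Clint derived.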

The nature of data set [5]: MRT (infinity) in Sprague-Dawley rat at 1.0 mg/kg, iv. Format: ADME, organism-based. Conditions: in vivo. The procedure, abridged: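 Male SD rats given 1.0 mg/kg i.v. in DMSO/Tween 80/normal saline vehicle; plasma concentration–time profile used for clearance, Vss, MRT.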
Data set [6] has as its system HCT-116. Kind of data set: Induction of apoptosis in human HCT116 cells assessed as late apoptotic cells at 2 uM after 48 hrs by Annexin V-FITC/propidium iodide staining-based FACS analysis (reference value: 5.74%). Format: functional.
Data set [7] relates to HCT-116. As to the kind of experiment: Induction of apoptosis in human HCT116 cells assessed as early apoptotic cells at 1 uM after 48 hrs by Annexin V-FITC/propidium iodide staining-based FACS analysis (reference value: 2.35%). The class given is functional.
Data set [8] can be described thus: Half life in human liver microsomes at 0.1 uM up to 60 mins by LC-MS/MS analysis. Format: ADME, microsome. The procedure, abridged:
as §1

`CCN(CC)CCCn1c2c(c3ccccc3c1=O)C(=O)C(=O)c1cc(C)oc1-2`: the Activity in the data set with HCT-116 [1] turned out to be 2.99%; in the data set on HCT-116 [3], 1.53%; in the data set on HCT-116 [6] it was 32.63%; in the data set with HCT-116 [7], 8.61%. For the same molecule, in data set [2], the clearance was determined as 176 mL/min/kg. This molecule came in with a concentration for half-maximal inhibition (IC50) in the data set on BT-474 of 770 nM. The molecule also came in with an intrinsic clearance with Liver of 27.7 mL/min/g. In addition, the half-life at 0.1 µM in data set [4] turned out to be 75.8 min; in [8], 89.5 min. The same molecule showed an MRT inf in [5] of 50.1 min.

Values taken from ChEMBL document CHEMBL4033782, “Structural Modification of Natural Product Tanshinone I Leading to Discovery of Novel Nitrogen-Enriched Derivatives with Enhanced Anticancer Profile and Improved Drug-like Properties” (J Med Chem, 2018).
